Results from ChEMBL document CHEMBL3525997, “Debrisoquine metabolism and CYP2D expression in marmoset liver microsomes” (Drug Metab Dispos, 2012).
Blank lines part the entries; values can stand above or below the compound they belong to.

Columns and labels:
Assay type in all cases: ADME, Callithrix jacchus
[1] = Drug metabolism in marmoset liver microsomes assessed as 4-hydroxydebrisoquine formation at 500 uM after 120 mins by LC/MS/MS analysis; details: 2 h
Procedure, shortened: (§1)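 Pooled male marmoset liver microsomes (5 mg/ml, batch 1) incubated with [14C]debrisoquine 500 µM, NADPH 6 mM, Tris-HCl 50 mM pH 7.69, 37°C, 120 min. Protein precipitated, supernatant injected on C18 reversed-phase HPLC with 10 mM TFA/acetonitrile linear gradient over 40 min. Detection by UV at 211 nm, radioactivity flow detector, and ESI+ LC-MS/MS with product ion spectra.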

[2] = Drug metabolism in marmoset liver microsomes assessed as metabolite MF-3 formation at 500 uM after 120 mins by radio-HPLC chromatography; details: 2 h; procedure, shortened: as §1
[3] = Drug metabolism in marmoset liver microsomes assessed as metabolite MF-1 formation at 500 uM after 120 mins by LC/MS/MS analysis; details: 2 h; procedure, shortened: as §1
[4] = Drug metabolism in marmoset liver microsomes assessed as metabolite MF-3 formation at 500 uM after 120 mins by LC/MS/MS analysis; details: 2 h; procedure, shortened: as §1
[5] = Drug metabolism in marmoset liver microsomes assessed as 4-hydroxydebrisoquine formation at 500 uM after 120 mins by radio-HPLC chromatography; details: 2 h; procedure, shortened: as §1
[6] = Drug metabolism in marmoset liver microsomes assessed as metabolite MF-1 formation at 500 uM after 120 mins by radio-HPLC chromatography; details: 2 h; procedure, shortened: as §1
[7] = Drug metabolism in marmoset liver microsomes treated with [14C]debrisoquine at 500 uM after 180 mins by NMR analysis; details: 3 h
Procedure, shortened: (§2)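 Large-scale incubation to generate metabolites for structural identification. Pooled marmoset liver microsomal protein 4 mg/ml (batch 1), 6 mM NADPH, 50 mM Tris-HCl pH 7.69, total 35 ml. Reaction started with [14C]debrisoquine to a final concentration of 500 µM and incubated for 180 min.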

[8] = Drug metabolism in marmoset liver microsomes assessed as 5-hydroxydebrisoquine formation at 500 uM after 180 mins by NMR analysis; details: 3 h; procedure, shortened: as §2
[9] = Drug metabolism in marmoset liver microsomes assessed as 8-hydroxydebrisoquine formation at 500 uM after 180 mins by NMR analysis; details: 3 h; procedure, shortened: as §2
[10] = Drug metabolism in marmoset liver microsomes assessed as 4-hydroxydebrisoquine formation at 500 uM after 180 mins by NMR analysis; details: 3 h; procedure, shortened: as §2
[11] = Drug metabolism in marmoset liver microsomes assessed as 7-hydroxydebrisoquine formation at 500 uM after 180 mins by NMR analysis; details: 3 h; procedure, shortened: as §2
[12] = Drug metabolism in marmoset liver microsomes assessed as 6-hydroxydebrisoquine formation at 500 uM after 180 mins by NMR analysis; details: 3 h; procedure, shortened: as §2
[13] = Drug metabolism in marmoset liver microsomes assessed as 6,7-hydroxydebrisoquine formation at 500 uM after 180 mins by NMR analysis; details: 3 h; procedure, shortened: as §2
[14] = Drug metabolism in marmoset liver microsomes treated with [14C]debrisoquine at 500 uM after 120 mins by radio-HPLC chromatography; details: 2 h; procedure, shortened: as §1
[15] = Drug metabolism in marmoset liver microsomes treated with [14C]debrisoquine at 500 uM after 120 mins by LC/MS/MS analysis; details: 2 h; procedure, shortened: as §1

SMILES: N=[14C](N)N1CCc2ccccc2C1
- Drug metabolism [1]: metabolite_detected
- Drug metabolism [2]: metabolite_detected
- Drug metabolism [3]: metabolite_detected
- Drug metabolism [4]: metabolite_detected
- Drug metabolism [5]: metabolite_detected
- Drug metabolism [6]: metabolite_detected

SMILES: N=C(N)N1CCc2cccc(O)c2C1
- Drug metabolism [7]: metabolite_detected

SMILES: N=C(N)N1CCc2ccccc2C1.O=S(=O)(O)O
- Drug metabolism [8]: metabolite_detected
- Drug metabolism [9]: metabolite_detected
- Drug metabolism [10]: metabolite_detected
- Drug metabolism [11]: metabolite_detected
- Drug metabolism [12]: metabolite_detected
- Drug metabolism [13]: metabolite_detected

SMILES: N=C(N)N1Cc2ccccc2C(O)C1 (stereo not given)
- Drug metabolism [14]: metabolite_detected
- Drug metabolism [7]: metabolite_detected
- Drug metabolism [15]: metabolite_detected

Further lines, results first:

- Drug metabolism [7]: metabolite_detected
SMILES: N=C(N)N1CCc2ccc(O)cc2C1

- Drug metabolism [7]: metabolite_detected
SMILES: N=C(N)N1CCc2cc(O)ccc2C1

- Drug metabolism [7]: metabolite_detected
SMILES: N=C(N)N1CCc2cc(O)c(O)cc2C1

- Drug metabolism [7]: metabolite_detected
SMILES: N=C(N)N1CCc2c(O)cccc2C1
